Laboratory results: paper PMC3604185 (Biochemical pharmacology, 2013)
Where “and” joins values, the source holds several entries; their conditions need not be identical. Equal entries are not always repeated.

Assays:
[1] = molecular target: T1, hA3AR (Homo sapiens, UniProt P0DMS8); assay: FCM competitive binding in hA3AR-CHO whole cells with MRS5218; details: read-out: FCM binding at hA3AR, Ki, MRS5218 30 nM tracer, 60 min at 37 °C, 0.4 M sucrose
T1 sequence (P0DMS8 1-318): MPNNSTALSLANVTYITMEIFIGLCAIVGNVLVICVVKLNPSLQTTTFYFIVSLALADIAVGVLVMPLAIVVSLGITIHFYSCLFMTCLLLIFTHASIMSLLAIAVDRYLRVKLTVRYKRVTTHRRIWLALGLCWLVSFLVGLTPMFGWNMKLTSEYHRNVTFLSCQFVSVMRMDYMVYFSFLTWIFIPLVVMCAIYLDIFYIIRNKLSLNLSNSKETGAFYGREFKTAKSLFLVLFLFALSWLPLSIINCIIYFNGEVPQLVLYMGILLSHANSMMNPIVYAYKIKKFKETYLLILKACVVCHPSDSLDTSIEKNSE

[2] = molecular target: T2, mA3AR (Mus musculus, UniProt Q61618); assay: FCM binding
T2 sequence (Q61618 1-319): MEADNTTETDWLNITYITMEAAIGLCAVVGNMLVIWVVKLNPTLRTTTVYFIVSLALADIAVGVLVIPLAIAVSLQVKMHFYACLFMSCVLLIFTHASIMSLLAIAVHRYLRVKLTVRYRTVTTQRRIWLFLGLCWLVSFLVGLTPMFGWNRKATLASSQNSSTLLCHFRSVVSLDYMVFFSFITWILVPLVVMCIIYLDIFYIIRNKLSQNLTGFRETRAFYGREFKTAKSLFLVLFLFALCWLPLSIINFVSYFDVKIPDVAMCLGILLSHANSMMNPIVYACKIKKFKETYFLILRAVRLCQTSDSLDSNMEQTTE
How it was run: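 HEK293 cells stably expressing mouse A3AR, grown in DMEM with 10% FBS and 0.6 mg/ml G418. Cells were incubated with fluorescent agonist (5–1,000 nM) at 37 °C for varied times. […] Cells were washed in ice-cold PBS and detached with 0.2% EDTA. MFI was read in FL-4 (635 nm laser) and fitted by non-linear least squares.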

[3] = molecular target: T1, hA3AR; assay: FCM of MRS5704 in AR-expressing HEK293 cells; format: binding
[4] = molecular target: T3, mA1AR (Mus musculus, UniProt Q60612); format: binding; details: read-out: Ki, A1AR (mouse), n = 3-4
T3 sequence (Q60612 1-326): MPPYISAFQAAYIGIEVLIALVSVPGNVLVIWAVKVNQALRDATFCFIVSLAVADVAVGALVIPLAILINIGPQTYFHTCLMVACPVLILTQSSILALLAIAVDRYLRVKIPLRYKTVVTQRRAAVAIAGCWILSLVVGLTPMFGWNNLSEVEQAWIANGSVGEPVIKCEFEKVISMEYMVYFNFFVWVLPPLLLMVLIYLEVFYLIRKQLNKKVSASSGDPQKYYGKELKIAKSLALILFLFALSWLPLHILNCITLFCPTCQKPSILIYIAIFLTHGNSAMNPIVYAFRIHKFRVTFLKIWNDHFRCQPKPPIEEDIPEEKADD
How it was run: (§1)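 Membranes from HEK293 cells stably expressing the mouse receptor were used in a competition assay following the human-receptor protocol. Test compound at increasing concentrations was incubated with radioligand and membranes in 50 mM Tris-HCl, pH 7.5, with 10 mM MgCl2, at 25 °C for 60 min. Bound and free were separated by GF/B filtration with ice-cold Tris washes. […] Ki was calculated from IC50 by nonlinear fitting.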

[5] = molecular target: T4, mA2AAR (Mus musculus, UniProt Q60613); format: binding; details: read-out: Ki, A2AAR (mouse), n = 3-4
How it was run: as §1

[6] = molecular target: T2, mA3AR; format: binding; details: read-out: Ki, A3AR (mouse), n = 3-4
How it was run: as §1

[7] = molecular target: T5, mA2BAR (Mus musculus, UniProt Q60614); assay: FCM binding in HEK293 cells expressing mA2BAR; details: 1 µM, 2 h
T5 sequence (Q60614 1-332): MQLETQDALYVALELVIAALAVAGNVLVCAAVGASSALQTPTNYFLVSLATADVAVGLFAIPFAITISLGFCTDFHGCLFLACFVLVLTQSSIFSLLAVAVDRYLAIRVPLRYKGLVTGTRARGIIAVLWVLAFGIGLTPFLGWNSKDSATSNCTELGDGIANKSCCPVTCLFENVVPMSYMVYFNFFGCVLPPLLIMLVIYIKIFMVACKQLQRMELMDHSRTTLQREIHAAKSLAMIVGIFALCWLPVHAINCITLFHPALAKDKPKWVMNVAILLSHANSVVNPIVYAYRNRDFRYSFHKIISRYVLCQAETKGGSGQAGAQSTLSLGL
How it was run: (§2)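 Stable HEK293 lines expressing the mouse receptor were grown in DMEM with 10% FBS, 2 mM L-glutamine, penicillin/streptomycin and 0.6 mg/ml G418, then plated for 24 h at 37 °C, 5% CO2. At about 80% confluency, the fluorescent agonist (range 5–1000 nM) was added in fresh medium at 37 °C. Cells were then washed in ice-cold PBS, detached with 0.2% EDTA, spun twice at 400 × g and resuspended in PBS. MFI was read by flow cytometry (635 nm laser, FL-4, log mode).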

[8] = molecular target: T3, mA1AR; assay: FCM binding in HEK293 cells expressing mA1AR; details: 1 µM, 2 h
How it was run: as §2

[9] = molecular target: T4, mA2AAR; assay: FCM binding in HEK293 cells expressing mA2AAR; details: 1 µM, 2 h
How it was run: as §2

[10] = molecular target: T6, hA1AR (Homo sapiens, UniProt P30542); details: inhibition of radioligand binding at 10 µM, ref [19],[21],[22]; cited from earlier work
T6 sequence (P30542 1-326): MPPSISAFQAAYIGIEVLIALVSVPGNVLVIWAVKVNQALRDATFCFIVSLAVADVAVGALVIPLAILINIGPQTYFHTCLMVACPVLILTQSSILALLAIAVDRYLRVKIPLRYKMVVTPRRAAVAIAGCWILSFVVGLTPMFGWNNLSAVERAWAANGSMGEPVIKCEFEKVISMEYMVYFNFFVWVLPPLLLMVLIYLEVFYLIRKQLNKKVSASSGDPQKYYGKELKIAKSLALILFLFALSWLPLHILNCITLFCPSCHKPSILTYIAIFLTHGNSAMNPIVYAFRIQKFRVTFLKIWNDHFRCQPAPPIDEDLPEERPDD

[11] = molecular target: hA2AAR (Homo sapiens, UniProt P29274); details: read-out: Ki, A2AAR, ref [21],[22]; cited from earlier work
Sequence of hA2AAR (P29274 whole entry): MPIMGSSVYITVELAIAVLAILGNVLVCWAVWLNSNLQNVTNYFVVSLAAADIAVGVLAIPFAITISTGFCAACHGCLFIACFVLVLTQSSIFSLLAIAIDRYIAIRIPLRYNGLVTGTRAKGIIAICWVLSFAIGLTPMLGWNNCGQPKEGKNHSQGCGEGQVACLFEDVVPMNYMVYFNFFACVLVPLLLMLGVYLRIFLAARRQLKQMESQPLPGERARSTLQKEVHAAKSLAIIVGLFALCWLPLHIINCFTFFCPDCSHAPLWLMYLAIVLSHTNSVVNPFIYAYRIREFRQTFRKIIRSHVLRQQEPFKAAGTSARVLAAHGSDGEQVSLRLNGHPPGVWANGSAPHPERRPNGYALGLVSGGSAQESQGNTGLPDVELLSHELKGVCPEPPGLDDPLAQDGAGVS

T4 sequence (Q60613 whole entry): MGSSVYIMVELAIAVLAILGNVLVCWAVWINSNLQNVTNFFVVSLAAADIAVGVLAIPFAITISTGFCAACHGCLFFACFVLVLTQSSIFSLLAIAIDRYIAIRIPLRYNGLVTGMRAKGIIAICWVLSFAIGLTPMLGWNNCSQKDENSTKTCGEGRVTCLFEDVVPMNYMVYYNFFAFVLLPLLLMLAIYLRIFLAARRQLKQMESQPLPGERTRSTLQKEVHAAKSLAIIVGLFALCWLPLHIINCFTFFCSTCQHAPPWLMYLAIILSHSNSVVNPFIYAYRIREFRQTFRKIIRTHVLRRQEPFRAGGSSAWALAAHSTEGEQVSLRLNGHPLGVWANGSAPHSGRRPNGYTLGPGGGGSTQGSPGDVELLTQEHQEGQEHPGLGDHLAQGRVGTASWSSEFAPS

With OC[C@H]1O[C@@H](n2cnc3c(NC4CCCC4)ncnc32)[C@H](O)[C@@H]1O [CPA] the Ki [1] was 0.0884 ± 0.0136 µM.
With CNC(=O)[C@@]12C[C@@H]1[C@@H](n1cnc3c(NCc4cccc(Cl)c4)nc(C#Cc4ccc5ccc6cccc7ccc4c5c67)nc31)[C@H](O)[C@@H]2O [Compound 2, (1S,2R,3S,4R,5S)-4-(6-(3-chlorobenzylamino)-2-(pyren-1-ylethynyl)-9H-purin-9-yl)-2,3-dihydroxy-N-methylbicyclo[3.1.0]hexane-1-carboxamide] the “specific fluorescent binding by FCM, mA3AR” value ([2]; AR-expressing HEK293 cells) was “failed to show specific fluorescent binding” and the “specific fluorescent binding by FCM, hA3AR” value [3] was “failed to show specific fluorescent binding”.
Work on “(1′S,2′R,3′S,4′S,5′S)-4′-[6-(3-chlorobenzylamino)-2-(N-cyanine(β-aminoethylaminocarbonyl)-1-butynyl)-9-yl]-2′,3′-dihydroxybicyclo[3.1.0]hexane-1′-carboxylic acid N-methylamide [Compound 1]” yielded a Ki [4] of 0.143 µM, a Ki [5] of 0.717 ± 0.019 µM and a Ki [6] of 0.261 ± 0.029 µM. For the same compound, the t1/2 of dissociation ([2]; 5 nM for 2 h, then NECA (100 µM)) was 39.4 ± 4.2 min, the t1/2 of association ([2]; 5 nM, listed as MRS5218) was 38 min and 37.8 ± 2.9 min and the “specific labeling of mA3AR-HEK293 cells” value ([2]; 50-300 nM, 2 h, nonspecific with 100 µM NECA) was “specifically labeled mA3AR-HEK293 cells versus cells expressing other AR subtypes”. For the same compound, the Kd ([2]; read-out: Kd app, saturation, whole cells, 2 h, absence of sucrose) was 0.00752 ± 0.00049 µM, the Bmax ([2]; saturation, whole cells, 2 h, absence of sucrose) was 99,420±18,110 MESF/cell and the “specific binding to mA2BAR-HEK293 cells” value [7] was “became detectable”. The “specific binding to mA1AR-HEK293 cells” value [8] was “not observed”, the “specific binding to mA2AAR-HEK293 cells” value [9] was “not observed” and the “% inhibition, A1AR” value [10] was “h: 36%”. For the same compound, the Ki [11] was 4.73 µM.
